Measured values reported in publication PMC6445238 (Drug Design, Development and Therapy, 2019).

Experiments:
[1] = test system: dopaminergic neuronal cells in the substantia nigra and striatum; settings: ref unpublished data, cited from earlier work
[2] = PD assessments with CNS scales; type: in vivo, human
[3] = test system: dopaminergic neurons treated with MPTP; settings: dose-dependent, ref unpublished data; cited from earlier work
[4] = test system: alpha-synuclein oligomer, total tau, phosphor-tau; assay: MAD study, PD biomarkers; type: in vivo, human
How it was run: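 Healthy male volunteers in the MAD part: young (19–45 y) or elderly (>60 y), randomized 6 active : 2 placebo per cohort, oral dosing once daily for 7 days. Blood and CSF sampled for alpha-synuclein oligomer, and CSF for total and phospho-tau, at day 1 predose and day 7, 1 h after last dose. CSF (about 2 mL) by lumbar puncture at L3–L4. Protein levels were measured by an external biomarker core.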

[5] = MAD study, safety and tolerability; type: in vivo, human; settings: young, N=6
How it was run: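 MAD cohorts were 6 active and 2 placebo healthy males, dosed once daily for 7 days, confined day −1 to day 8, with follow-up on day 14. Safety was monitored by vital signs, clinical labs, 12-lead ECG, physical exams, and AEs reported by subjects or observed by investigators. AEs were coded with MedDRA 19.1. Counts are given as subjects with AEs, % of the safety population. Placebo subjects were pooled.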

## Cc1nn(Cc2ccc(Br)cc2)c(C)c1NC(=O)CSc1ccccc1 [KM-819]
[1]
  behavioral impairments: improved the behavioral impairments
[1]; substantia nigra and striatum
  protection of dopaminergic neuronal cells: protected the dopaminergic neuronal cells
[2]; SAD and MAD
  Bond and Lader VAS: No signs of KM-819 treatment-related effects
  C-SSRS: no apparent treatment or cohort differences
  K-WAIS-IV: no clear treatments differences
  POMS: no apparent treatment or cohort differences
[2]; whole study
  effects on the estimated pharmacodynamic variables: No clear treatment-related effects
[3]
  protection of dopaminergic neurons: protect the dopaminergic neurons
[4]; 30 mg QD, young
  Alpha-synuclein oligomer, CSF, change from baseline (day 1 predose) to day 7, mean (SD): 49.94 (72.09) pg/mL
  Alpha-synuclein oligomer, plasma, change from baseline (day 1 predose) to day 7, mean (SD): 3,884.41 pg/mL
  Phosphor-tau, CSF, change from baseline (day 1 predose) to day 7, mean (SD): 6.41 (19.04) pg/mL
  Total tau, CSF, change from baseline (day 1 predose) to day 7, mean (SD): 60.30 (64.42) pg/mL
[4]; 100 mg QD, young
  Alpha-synuclein oligomer, CSF, change from baseline (day 1 predose) to day 7, mean (SD): −252.56 (643.49) pg/mL
  Alpha-synuclein oligomer, plasma, change from baseline (day 1 predose) to day 7, mean (SD): 575.46 (18,379.46) pg/mL
  Phosphor-tau, CSF, change from baseline (day 1 predose) to day 7, mean (SD): 0.21 (1.13) pg/mL
  Total tau, CSF, change from baseline (day 1 predose) to day 7, mean (SD): 9.23 (15.82) pg/mL
[4]; 200 mg QD, elderly
  Alpha-synuclein oligomer, CSF, change from baseline (day 1 predose) to day 7, mean (SD): 34.87 (51.42) pg/mL
  Alpha-synuclein oligomer, plasma, change from baseline (day 1 predose) to day 7, mean (SD): −11,712.09 pg/mL
  Phosphor-tau, CSF, change from baseline (day 1 predose) to day 7, mean (SD): 5.16 (10.88) pg/mL
  Total tau, CSF, change from baseline (day 1 predose) to day 7, mean (SD): 29.30 (100.07) pg/mL
[4]; 200 mg QD, young
  Alpha-synuclein oligomer, CSF, change from baseline (day 1 predose) to day 7, mean (SD): 0.60 (18.22) pg/mL
  Alpha-synuclein oligomer, plasma, change from baseline (day 1 predose) to day 7, mean (SD): 3,809.51 pg/mL
  Phosphor-tau, CSF, change from baseline (day 1 predose) to day 7, mean (SD): 4.47 (7.88) pg/mL
  Total tau, CSF, change from baseline (day 1 predose) to day 7, mean (SD): −3.16 (15.01) pg/mL
[4]; 400 mg QD, young
  Alpha-synuclein oligomer, CSF, change from baseline (day 1 predose) to day 7, mean (SD): 18.21 (103.83) pg/mL
  Alpha-synuclein oligomer, plasma, change from baseline (day 1 predose) to day 7, mean (SD): −64,843.29 pg/mL
  Phosphor-tau, CSF, change from baseline (day 1 predose) to day 7, mean (SD): 6.70 (11.82) pg/mL
  Total tau, CSF, change from baseline (day 1 predose) to day 7, mean (SD): 27.86 (66.07) pg/mL
[5]; 30 mg QD 7 days
  Abdominal discomfort, number of subjects (%): 0
  Abdominal pain, number of subjects (%): 0
  Anxiety, number of subjects (%): 0
  Back pain, number of subjects (%): 0
  Diarrhea, number of subjects (%): 0
  Dizziness, number of subjects (%): 1 (16.7)
  Epistaxis, number of subjects (%): 0
  Erythema of eyelid, number of subjects (%): 0
  Erythema, number of subjects (%): 0
  Headache, number of subjects (%): 2 (33.3)
  Hyperbilirubinemia, number of subjects (%): 0
  Hyperhidrosis, number of subjects (%): 0
  Hypoesthesia, number of subjects (%): 0
  Insomnia, number of subjects (%): 0
  Muscle hemorrhage, number of subjects (%): 0
  Musculoskeletal stiffness, number of subjects (%): 0
  Nausea, number of subjects (%): 2 (33.3)
  Neck pain, number of subjects (%): 0
  Oropharyngeal pain, number of subjects (%): 0
  Subjects with any TEAEs, number of subjects (%): 2 (33.3)
  Vomiting, number of subjects (%): 2 (33.3)
[5]; 100 mg QD 7 days
  Abdominal discomfort, number of subjects (%): 0
  Abdominal pain, number of subjects (%): 0
  Anxiety, number of subjects (%): 0
  Back pain, number of subjects (%): 2 (33.3)
  Diarrhea, number of subjects (%): 0
  Dizziness, number of subjects (%): 1 (16.7)
  Epistaxis, number of subjects (%): 0
  Erythema of eyelid, number of subjects (%): 0
  Erythema, number of subjects (%): 0
  Headache, number of subjects (%): 1 (16.7)
  Hyperbilirubinemia, number of subjects (%): 0
  Hyperhidrosis, number of subjects (%): 0
  Hypoesthesia, number of subjects (%): 0
  Insomnia, number of subjects (%): 0
  Muscle hemorrhage, number of subjects (%): 0
  Musculoskeletal stiffness, number of subjects (%): 0
  Nausea, number of subjects (%): 1 (16.7)
  Neck pain, number of subjects (%): 0
